# From ChEMBL document CHEMBL3588747, “Virtual High-Throughput Screening To Identify Novel Activin Antagonists” (J Med Chem, 2015)
# The source made the active and inactive calls. The rule behind the calls is not given here.
# System: not listed separately
# Test: Solubility of the compound in cell growth medium up to 200 uM after 24 hrs by upright light microscopy
# Type: physicochemical
# Details: not given
# How it was run: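 Compound from 50 mM DMSO stock diluted to 200 µM final in DMEM-F12 with 5% FBS, 1% penicillin/streptomycin, […] D-glucose, held 24 h; precipitate checked visually under upright light microscope.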
row,Compound,solubility
1,O=C(NCc1ccccc1)c1nn(CCO)c2c1CN(C1CCCC1)CC2,soluble
2,COc1ccc(OC[C@@H](O)CN2CCC(O)CC2)c(CNCCc2cccnc2)c1,soluble
3,O=C(NCc1cccc(F)c1)[C@@H]1CCC(=O)N(CCCN2CCCC2=O)C1,soluble
4,Cc1n[nH]c(O)c1C(c1ccc(-c2ccccc2C(=O)O)o1)c1c(C)n[nH]c1O,soluble
5,CCn1c(-c2cccnc2)nc2cc(NC(=O)COC)cc(C(=O)NCc3ccccc3)c21,soluble

# System: not listed separately
# Test: Cytotoxicity against mouse LbetaT2 cells assessed as reduction in cell viability at 100 uM after 24 hrs by MTT assay
# Type: functional
# Details: not given
# How it was run: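 LβT2 gonadotrope cells seeded 5 × 10^4/well, grown 24 h in DMEM-F12 with 5% FBS and […] D-glucose, then exposed to compound at 10 or 100 µM in growth medium for 24 h. MTT added for a further 2–3 h; absorbance at 490 nm as viability.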
row,Compound,inhibition at 100 µM [%]
1,O=C(NCc1ccccc1)c1nn(CCO)c2c1CN(C1CCCC1)CC2,< 20
2,COc1ccc(OC[C@@H](O)CN2CCC(O)CC2)c(CNCCc2cccnc2)c1,< 20
3,O=C(NCc1cccc(F)c1)[C@@H]1CCC(=O)N(CCCN2CCCC2=O)C1,< 20
4,Cc1n[nH]c(O)c1C(c1ccc(-c2ccccc2C(=O)O)o1)c1c(C)n[nH]c1O,< 20
5,CCn1c(-c2cccnc2)nc2cc(NC(=O)COC)cc(C(=O)NCc3ccccc3)c21,< 20

# Target: T1, Inhibin beta A chain (Mus musculus, UniProt Q04998)
# T1 sequence (Q04998 whole entry): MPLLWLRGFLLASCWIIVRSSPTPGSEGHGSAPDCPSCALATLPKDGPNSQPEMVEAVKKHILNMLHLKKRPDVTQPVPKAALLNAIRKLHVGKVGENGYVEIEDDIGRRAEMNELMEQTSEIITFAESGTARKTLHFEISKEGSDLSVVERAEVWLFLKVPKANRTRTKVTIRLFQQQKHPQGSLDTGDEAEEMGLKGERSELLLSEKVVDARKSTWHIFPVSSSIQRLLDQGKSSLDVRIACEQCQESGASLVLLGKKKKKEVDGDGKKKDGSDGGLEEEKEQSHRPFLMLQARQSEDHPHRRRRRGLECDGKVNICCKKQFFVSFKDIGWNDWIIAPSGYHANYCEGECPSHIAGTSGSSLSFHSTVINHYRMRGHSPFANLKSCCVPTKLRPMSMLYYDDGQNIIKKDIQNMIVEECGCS
# Test: Antagonist activity at activin A in mouse LbetaT2 cells transfected with -338 promoter region of FSHbeta gene conjugated to luciferase reporter assessed as inhibition of FSHbeta promoter activation by luciferase assay
# Type: cell-based
# Details: not given
# How it was run: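 −338FSHβ-Luc stably transfected LβT2 cells, 5 × 10^4 cells/well, plated 24 h, then given activin A (0.2 nM) with compound at 0.4–100 µM (in DMSO) or Fst288 0.05–4 nM as control, 6 h at 37 °C in serum-free, phenol red-free DMEM-F12. Cells lysed, luciferase activity read; IC50 from sigmoidal variable-slope fit; means ± SD.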
row,IC50 [µM],Compound
1,> 100,O=C(NCc1ccccc1)c1nn(CCO)c2c1CN(C1CCCC1)CC2
2,4.18,COc1ccc(OC[C@@H](O)CN2CCC(O)CC2)c(CNCCc2cccnc2)c1
3,> 100,O=C(NCc1cccc(F)c1)[C@@H]1CCC(=O)N(CCCN2CCCC2=O)C1
4,> 100,Cc1n[nH]c(O)c1C(c1ccc(-c2ccccc2C(=O)O)o1)c1c(C)n[nH]c1O

row,Compound,IC50 [µM]
1,CCn1c(-c2cccnc2)nc2cc(NC(=O)COC)cc(C(=O)NCc3ccccc3)c21,3.67

# System: HepG2
# Test: […] in human HepG2 cells assessed as cell viability after 96 hrs by MTT assay
# Type: functional, cell-based
# Details: HepG2, 96 h
# How it was run: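 HepG2 cells (5 × 10^4/well) treated with 1 nM activin A alone (DMSO solvent control) or with compound 1.6–200 µM or Fst288 0.5–8 nM, 96 h at 37 °C in DMEM with 0.2% FBS, pyruvate, glutamine. MTT added 0.5–1 h for viability as reversal of activin-induced apoptosis; IC50 from sigmoidal variable-slope fit; means ± SD.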
row,Compound,IC50 [µM]
1,COc1ccc(OC[C@@H](O)CN2CCC(O)CC2)c(CNCCc2cccnc2)c1,47.3
2,CCn1c(-c2cccnc2)nc2cc(NC(=O)COC)cc(C(=O)NCc3ccccc3)c21,12.1

# Target: T2, Inhibin beta A chain (Mus musculus) (UniProt Q04998)
# T2 sequence (whole entry): T1 sequence (Q04998 whole entry)
# Test: Inhibition of activin A stimulated 4 day old CD1 mouse ovarian cell proliferation at 200 uM for 4 days by BrdU assay
# Details: not given
# How it was run: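 Ovaries from 4-day-old CD1 mice cultured on membrane inserts in DMEM/F12 with 0.03% BSA with 1 nM activin A plus compound at 200 µM (DMSO control; Fst288 4 nM or inhibin A 8 nM references) for 4 days, then 10 µM BrdU for 24 h. Genomic DNA (150 ng) denatured, dot-blotted, probed with anti-BrdU, ECL, densitometry; three independent experiments; ANOVA/Tukey.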
row,Compound,inhibition
1,CCn1c(-c2cccnc2)nc2cc(NC(=O)COC)cc(C(=O)NCc3ccccc3)c21,Active

# System: Mus musculus
# Test: Toxicity in ovariectomized CD1 mouse assessed as liver and kidney histopathology at 60 mg/kg, sc twice daily for 2 days
# Type: organism-based
# Details: in vivo, 48 h
# How it was run: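 Ovariectomized CD1 mice given vehicle or 60 mg/kg subcutaneously, 4 doses over 2 days; kidney and liver fixed in Modified Davidson's fixative 5 days at 4 °C, paraffin-embedded, H&E stained for histopathology.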
row,Compound,Activity
1,CCn1c(-c2cccnc2)nc2cc(NC(=O)COC)cc(C(=O)NCc3ccccc3)c21,Non-toxic

# System: Mus musculus
# Test: Toxicity in ovariectomized CD1 mouse assessed as change in behavior at 60 mg/kg, sc twice daily for 2 days
# Type: organism-based
# Details: in vivo, 48 h
# How it was run: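 Ovariectomized 12-week-old CD1 mice given subcutaneous compound twice daily for 2 days (4 doses); behaviour observed after injection.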
row,Compound,Activity
1,CCn1c(-c2cccnc2)nc2cc(NC(=O)COC)cc(C(=O)NCc3ccccc3)c21,Non-toxic

# System: Mus musculus
# Test: Inhibition of activin - stimulated serum FSH level in ovariectomized CD1 mouse at 30 mg/kg, sc by ELISA (reference value: 100%)
# Type: functional
# Details: not given
# How it was run: (§1)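 Ovariectomized 12-week-old CD1 mice dosed subcutaneously twice daily for 2 days (4 doses); vehicle TBS or DMSO; Fst288 200 µg/kg for 3 doses as reference. Serum then collected, stored −20 °C, FSH measured by ELISA (sensitivity 0.35 mIU/mL, read 450 nm); vehicle mean set to 100%. 5–7 mice per group, 10 controls; one-way ANOVA with Tukey.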
row,Compound,inhibition in vivo at 30 mg/kg [%]
1,CCn1c(-c2cccnc2)nc2cc(NC(=O)COC)cc(C(=O)NCc3ccccc3)c21,70

# System: Mus musculus
# Test: Inhibition of activin - stimulated serum FSH level in ovariectomized CD1 mouse at 60 mg/kg, sc by ELISA (reference value: 100%)
# Type: functional
# Details: not given
# How it was run: as §1
row,Compound,inhibition in vivo at 60 mg/kg [%]
1,CCn1c(-c2cccnc2)nc2cc(NC(=O)COC)cc(C(=O)NCc3ccccc3)c21,70

# System: Mus musculus
# Test: Inhibition of activin - stimulated serum FSH level in ovariectomized CD1 mouse at 15 mg/kg, sc by ELISA (reference value: 100%)
# Type: functional, organism-based
# Details: not given
# How it was run: as §1
row,Compound,Activity
1,CCn1c(-c2cccnc2)nc2cc(NC(=O)COC)cc(C(=O)NCc3ccccc3)c21,inactive

# Target: T3, Inhibin beta A chain (Homo sapiens) (UniProt P08476)
# T3 sequence (whole entry): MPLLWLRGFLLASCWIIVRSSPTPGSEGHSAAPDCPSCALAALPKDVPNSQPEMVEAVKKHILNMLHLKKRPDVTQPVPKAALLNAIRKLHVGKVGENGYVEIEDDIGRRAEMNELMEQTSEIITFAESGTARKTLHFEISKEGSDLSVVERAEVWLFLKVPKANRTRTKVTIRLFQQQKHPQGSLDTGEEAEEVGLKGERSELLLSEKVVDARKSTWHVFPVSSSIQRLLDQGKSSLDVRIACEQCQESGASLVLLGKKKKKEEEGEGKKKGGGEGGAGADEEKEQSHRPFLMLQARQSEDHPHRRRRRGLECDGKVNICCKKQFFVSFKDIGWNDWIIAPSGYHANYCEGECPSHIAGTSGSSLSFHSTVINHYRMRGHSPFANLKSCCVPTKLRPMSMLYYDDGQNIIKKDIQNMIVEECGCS
# Test: Inhibition of interaction of activin A (unknown origin)/ActRIIA-ECD complex with ALK4-ECD-Fc after 120 secs by competitive binding/ Blitz binding assay
# Details: not given
# How it was run: (§2)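 ALK4-ECD-Fc (50 ng/mL) captured on a protein A biosensor for 120 s, then dipped into activin A/ActRIIA-ECD premixed 1:2 molar, 1.6 µM final in PBS, with solvent or compound at 0.4, 1.6, 6.25 or 25 µM; 120 s association, 120 s dissociation in PBS; wavelength shift monitored by Blitz.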
row,Compound,inhibition
1,CCn1c(-c2cccnc2)nc2cc(NC(=O)COC)cc(C(=O)NCc3ccccc3)c21,Dose-dependent effect

# Target: T3, Inhibin beta A chain (Homo sapiens)
# Test: Inhibition of interaction of activin A (unknown origin) with ActRIIA-ECD complex at 25 uM after 120 secs by competitive binding/ Blitz binding assay
# Details: not given
# How it was run: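 Protein A biosensor (Blitz, dip-and-read) loaded with ActRIIA-ECD-Fc; activin A at 1.6 µM final, with solvent or compound at 25 µM, 120 s association and 120 s dissociation in PBS; real-time wavelength shift recorded.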
row,Compound,Activity
1,CCn1c(-c2cccnc2)nc2cc(NC(=O)COC)cc(C(=O)NCc3ccccc3)c21,inactive

# Target: T3, Inhibin beta A chain (Homo sapiens)
# Test: Inhibition of interaction of activin A (unknown origin)/ActRIIA-ECD complex with ALK4-ECD-Fc at 25 uM after 120 secs by competitive binding/ Blitz binding assay
# Details: not given
# How it was run: as §2
row,Compound,Activity
1,CCn1c(-c2cccnc2)nc2cc(NC(=O)COC)cc(C(=O)NCc3ccccc3)c21,Active

# Target: Growth/differentiation factor 8 (Homo sapiens) (UniProt O14793)
# Test: Inhibition of interaction of myostatin (unknown origin)/ActRIIA-ECD complex with ALK4-ECD-Fc at 25 uM after 120 secs by competitive binding/ Blitz binding assay
# Details: not given
# How it was run: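 Blitz biolayer assay: ALK4-ECD-Fc (50 ng/mL) captured on protein A biosensor 120 s, exposed to myostatin/ActRIIA-ECD premixed 1:2 molar at 1.6 µM final in PBS with solvent or compound at 25 µM; 120 s association, 120 s dissociation; real-time wavelength shift.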
row,Compound,Activity
1,CCn1c(-c2cccnc2)nc2cc(NC(=O)COC)cc(C(=O)NCc3ccccc3)c21,inactive

# Target: T4, Growth/differentiation factor 8 (Mus musculus, UniProt O08689)
# T4 sequence (O08689 whole entry): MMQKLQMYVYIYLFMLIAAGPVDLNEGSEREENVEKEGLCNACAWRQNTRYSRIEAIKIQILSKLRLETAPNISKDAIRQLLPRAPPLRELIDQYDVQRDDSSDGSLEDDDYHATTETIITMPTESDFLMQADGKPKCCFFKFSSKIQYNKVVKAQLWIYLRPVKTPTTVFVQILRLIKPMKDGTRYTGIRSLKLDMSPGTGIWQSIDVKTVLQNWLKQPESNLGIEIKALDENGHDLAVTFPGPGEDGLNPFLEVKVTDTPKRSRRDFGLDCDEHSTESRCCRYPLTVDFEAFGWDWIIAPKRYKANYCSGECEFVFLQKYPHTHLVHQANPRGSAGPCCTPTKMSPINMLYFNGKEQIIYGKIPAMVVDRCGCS
# Test: Antagonist activity at myostatin in mouse LbetaT2 cells transfected with -338 promoter region of FSHbeta gene conjugated to luciferase reporter assessed as inhibition of FSHbeta promoter activation by luciferase assay
# Type: cell-based
# Details: not given
# How it was run: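 Stable −338FSHβ-Luc LβT2 cells were plated at 5 × 10^4/well. They were stimulated with myostatin (0.2 nM) plus DMSO solvent control, or with compound at 0.8–100 µM, for 6 h at 37 °C in serum-free, phenol red-free DMEM-F12. Cells were lysed for luciferase readout. Runs were in triplicate across three experiments, and IC50 came from a sigmoidal variable-slope fit, reported as mean ± SD.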
row,Compound,IC50 [µM]
1,CCn1c(-c2cccnc2)nc2cc(NC(=O)COC)cc(C(=O)NCc3ccccc3)c21,47.9
